The source made the active and inactive calls. No cut-off for these calls is given here.
Columns and labels:
[1] = molecular target: T1, GABA-A receptor; alpha-3/beta-3/gamma-2 (Homo sapiens, UniProt P18507+P28472+P34903); assay: Displacement of [3H]Ro-151788 from recombinant human GABA-Aalpha3 receptor plus beta3gamma2; format: protein-complex assay
T1 sequence (P18507 whole entry): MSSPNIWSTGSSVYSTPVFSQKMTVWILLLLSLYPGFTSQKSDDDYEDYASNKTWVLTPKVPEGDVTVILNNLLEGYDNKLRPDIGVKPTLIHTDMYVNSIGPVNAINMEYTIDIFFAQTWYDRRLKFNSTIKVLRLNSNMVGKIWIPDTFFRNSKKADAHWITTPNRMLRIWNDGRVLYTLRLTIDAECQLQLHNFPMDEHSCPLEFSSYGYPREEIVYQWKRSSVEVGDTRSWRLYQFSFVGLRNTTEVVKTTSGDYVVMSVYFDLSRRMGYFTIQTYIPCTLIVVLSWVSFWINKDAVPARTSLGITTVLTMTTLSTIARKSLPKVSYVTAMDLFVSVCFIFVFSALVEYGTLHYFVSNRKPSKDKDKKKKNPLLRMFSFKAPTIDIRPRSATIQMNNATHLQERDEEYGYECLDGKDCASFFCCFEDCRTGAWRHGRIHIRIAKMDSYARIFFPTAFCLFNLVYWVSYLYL
T1 sequence (P28472 whole entry): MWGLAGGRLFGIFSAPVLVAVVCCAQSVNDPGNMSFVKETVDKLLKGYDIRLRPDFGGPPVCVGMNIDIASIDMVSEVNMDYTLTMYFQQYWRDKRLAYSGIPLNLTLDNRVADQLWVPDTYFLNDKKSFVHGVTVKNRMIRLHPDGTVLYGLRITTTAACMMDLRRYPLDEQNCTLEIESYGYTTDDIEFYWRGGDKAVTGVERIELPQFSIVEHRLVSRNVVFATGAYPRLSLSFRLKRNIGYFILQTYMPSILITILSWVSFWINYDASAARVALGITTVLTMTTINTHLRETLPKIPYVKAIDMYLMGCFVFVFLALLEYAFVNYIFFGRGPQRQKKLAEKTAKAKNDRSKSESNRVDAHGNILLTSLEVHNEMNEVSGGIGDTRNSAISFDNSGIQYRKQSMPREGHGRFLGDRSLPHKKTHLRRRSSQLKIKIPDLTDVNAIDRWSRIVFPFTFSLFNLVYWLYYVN
T1 sequence (P34903 whole entry): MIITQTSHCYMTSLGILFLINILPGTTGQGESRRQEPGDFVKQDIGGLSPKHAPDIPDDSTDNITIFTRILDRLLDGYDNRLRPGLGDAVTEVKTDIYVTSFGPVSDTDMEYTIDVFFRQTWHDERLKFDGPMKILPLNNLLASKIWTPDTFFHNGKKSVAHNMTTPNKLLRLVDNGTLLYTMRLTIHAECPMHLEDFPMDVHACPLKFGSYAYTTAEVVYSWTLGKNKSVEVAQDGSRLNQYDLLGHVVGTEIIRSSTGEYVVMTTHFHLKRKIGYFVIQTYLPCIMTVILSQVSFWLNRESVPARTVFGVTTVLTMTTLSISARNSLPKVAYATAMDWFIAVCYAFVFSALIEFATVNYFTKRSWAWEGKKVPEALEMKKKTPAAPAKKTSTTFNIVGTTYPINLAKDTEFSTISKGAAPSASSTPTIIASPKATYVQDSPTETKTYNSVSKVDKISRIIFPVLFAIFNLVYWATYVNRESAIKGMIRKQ
Summary of the method: (§1)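 Benzodiazepine-site binding on stably transfected αxβ3γ2 receptors (x = 1, 2, 3 or 5). Inhibition curves run with [3H]Ro15-1788 at roughly twice its Kd. Ki derived by Cheng-Prusoff equation. Mean of three to six determinations.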

[2] = Stability in dog assessed as liver microsomal turnover; format: ADME, Canis lupus familiaris; conditions: liver microsomes, read-out: Stability
Summary of the method: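 Test compound at 1 µM, with diazepam as control, incubated 0.25 h with pooled liver microsomes at 0.5 mg/mL protein. Compound remaining quantified by LC/MS/MS. Turnover is the mean of three determinations.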

[3] = Half life in Rhesus monkey; format: ADME, organism-based, Macaca mulatta; conditions: in vivo
Summary of the method: (§2)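 Pharmacokinetics from six animals per species: three dosed iv and three dosed po.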

[4] = Half life in dog; format: ADME, organism-based, Canis lupus familiaris; conditions: in vivo; summary of the method: as §2
[5] = molecular target: GABA-A receptor; alpha-1/beta-3/gamma-2 (Homo sapiens) (UniProt P14867+P18507+P28472); assay: Efficacy against recombinant human GABA-Aalpha1 plus beta-3-gamma-2 expressed in L(tk-) cells by whole cell patch clamp method; format: functional, cell-based
Summary of the method: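 Whole-cell patch clamp on αxβ3γ2 receptors stably expressed in L(tk-) cells, measuring the effect on current evoked by an EC20-equivalent of GABA. Reported relative to full agonist chlordiazepoxide (=1.0), or as direct percent modulation of the EC20 control, with inverse agonism given as percent. Mean of at least four independent experiments.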

[6] = Oral bioavailability in dog; format: ADME, organism-based, Canis lupus familiaris; conditions: in vivo; summary of the method: as §2
[7] = Plasma clearance in Rhesus monkey; format: ADME, organism-based, Macaca mulatta; summary of the method: as §2
[8] = Plasma clearance in dog; format: ADME, organism-based, Canis lupus familiaris; summary of the method: as §2
[9] = molecular target: T2, GABA-A receptor; alpha-2/beta-3/gamma-2 (Homo sapiens, UniProt P18507+P28472+P47869); assay: Displacement of [3H]Ro-151788 from recombinant human GABA-Aalpha2 receptor plus beta3gamma2; format: protein-complex assay; summary of the method: as §1
T2 sequence (P18507 whole entry): T1 sequence (P18507 whole entry)
T2 sequence (P28472 whole entry): T1 sequence (P28472 whole entry)
T2 sequence (P47869 whole entry): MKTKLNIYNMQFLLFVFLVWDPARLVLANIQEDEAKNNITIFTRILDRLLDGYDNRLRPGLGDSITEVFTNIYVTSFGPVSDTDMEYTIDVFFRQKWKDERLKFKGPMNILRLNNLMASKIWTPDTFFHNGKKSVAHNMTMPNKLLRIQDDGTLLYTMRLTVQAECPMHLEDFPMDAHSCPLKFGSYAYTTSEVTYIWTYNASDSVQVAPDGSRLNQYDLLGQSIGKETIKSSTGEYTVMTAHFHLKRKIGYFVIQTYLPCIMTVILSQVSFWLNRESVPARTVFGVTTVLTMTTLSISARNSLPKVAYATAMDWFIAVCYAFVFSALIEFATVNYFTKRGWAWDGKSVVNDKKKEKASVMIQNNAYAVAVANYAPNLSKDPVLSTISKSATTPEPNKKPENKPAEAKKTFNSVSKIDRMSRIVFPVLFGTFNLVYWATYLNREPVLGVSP

Rattus norvegicus = assay: Anxiolytic activity in rat plus-maze assay at 1 mg/kg, po; format: functional, organism-based; design: dose 1 mg/kg
Summary of the method: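 Rats given vehicle (0.5% methyl cellulose) or compound orally; chlordiazepoxide 5 mg/kg ip as positive control. Placed on elevated plus maze 30 min after dosing; time on open arms recorded as anxiety index. Significance versus vehicle at p < 0.05; mean ± SEM, n = 16-18/group.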

[10] = molecular target: GABA-A receptor; anion channel (Rattus norvegicus) (UniProt O09028+P15431+P18506+P18508+P19969+P20236+P23574+P23576+P28471+P28473+P30191+P62813+P63079+P63138+Q91ZM7+Q9ES14); assay: Receptor occupancy in vivo by displacement of [3H]Ro-151788 binding from GABA-A receptor in rat at 0.1 mg/kg, po; format: functional, organism-based; design: dose 0.1 mg/kg
Summary of the method: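 Rat in vivo occupancy measured by [3H]Ro 15-1788 binding after oral dosing. Rats taken as a subgroup after the plus-maze trial, i.e. 30 min post-dose or later. ED50 derived from dose-dependent occupancy. Mean ± SEM, n = 5-10/group.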

Ki [1] [nM] | metabolised [2] [%] | half-life [3] [h] | half-life [4] [h] | Efficacy [5] [%] | bioavailability [6] [%] | clearance [7] [mL/min/kg] | clearance [8] [mL/min/kg] | Ki [9] [nM] | Activity [10] [%] | SMILES | Activity (Rattus norvegicus)
6.3 | 4 | 8.4 | 3.9 | -3 | 72 | 6 | 17 | – | – | Fc1cnc(-c2cc(-c3cnnc(-c4c(F)cncc4F)c3)ccc2F)c(F)c1 | –
5 | 0 | – | – | -9 | – | – | – | 4.6 | – | Fc1cnc(-c2cc(-c3cnnc(-c4c(F)cc(F)cc4F)c3)ccc2F)c(F)c1 | –
2 | – | – | – | -0.8 | – | – | – | – | 57 | Fc1cnc(-c2cc(-c3ccc(F)c(-c4ncccc4F)c3)cnn2)c(F)c1 | Active
8.5 | 8 | – | 15 | -7 | 40 | – | 3.9 | 10.9 | – | Fc1cnc(-c2cc(-c3ccc(F)c(-c4ncc(F)cc4F)c3)cnn2)c(F)c1 | –
